Bioassay records from PubChem.
Sampled rows, rich in hits. Any-hit rate of the full collection: about 1%.
T cell HTS = modulators of CD8 T cell-vesicle binding, primary screen, mouse 2C CD8+ T cells, flow cytometry; AID 2052, 2009; response (vesicle binding), % at 7 µM; 2C CD8+ T cell-vesicle binding; active compounds read low; hit rate 0.068% among 330,000;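 active = response, share of CD8 T cells binding vesicles, and their 90th percentile fluorescence all below set limits, cut at about 80% in these data, passing the limit was not always enough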;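 also: values below 100% mean blocked vesicle binding to the CD8+ T cells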
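Material: murine 2C transgenic CD8+ T lymphocytes / Also added: QL9-peptide-loaded Drosophila micro-vesicles bearing Ld, ICAM-1 and B7-1 / Schedule: binding step 1.5 h, 37 °C, antibody labelling 20 min, ice / Signal: flow cytometry, PE anti-B7-1 (FL2) versus Alexa647 anti-CD8 (FL8), PFA-fixed / Evaluation: percent CD8+ FL2 mean versus row control / Benchmarks: naked versus QL9-loaded vesicles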
A1 inh = caspase 3/7 activation in MEF A1-2A-BIM cells, primary screen, A1 inhibitor project, cell-based, luminescence, HTS; Caspase-Glo 3/7 luminescence, 3 h; percent of clofoctol response, vehicle zero; caspase activation, % (concentration not given with the values); hit rate 0.066% among 330,000; AID 2462, 2010;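 active = over half of replicate activation scores above 10%, or exactly half above 10 with the replicate mean above 10; inconclusive = replicate mean below 10 yet half the replicates above 10; inactive = over half of replicates below 10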
NALP1 yeast inh = NALP1 inflammasome inhibitors in reconstituted yeast, colorimetric, S. cerevisiae, triplicate retest | S. cerevisiae NALP1/ASC/caspase-1 growth, X-gal OD620, 72 h | inhibition, % at 10 µM | hit rate 0.61% among 280,000; in the data active = inhibition mostly above about 24%, no sharp cut-off; inactive = mostly below about 32%
NALP3 yeast inh = NALP3 inflammasome inhibitors in reconstituted yeast, primary screen, luminescence, uHTS; inhibition, % at 10 µM; Yeast reconstituted NLRP3/ASC/caspase-1, beta-gal luminescence, 24 h; AID 2825, 2010; hit rate 0.39% among 330,000;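 active = inhibition of 50% or more; inactive = inhibition below 50%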;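 also: plate controls were induced DMSO wells for no effect and uninduced yeast grown without galactose for full effect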
Starred values were filed as active, the others as inactive; ? = inconclusive; · = no result shown.

SMILES	T cell HTS	A1 inh	NALP1 yeast inh	NALP3 yeast inh
CCCCNCCOCCOc1ccc(Cl)cc1Br	213	-2	52*	25
Cc1ncc([N+](=O)[O-])n1Cc1ccccc1	163	0	23	2
O=C(Cc1n[nH]c(=O)c2ccccc12)Nc1cc(C(F)(F)F)ccc1-n1cncn1	·	·	·	24
O=C(CCNS(=O)(=O)c1ccccc1)N1CCN(C(c2ccccc2)c2ccccc2)CC1	0	0	18	14
Cn1c(SCC(=O)OCc2ccccc2)nnc1-c1ccco1	745	0	44*	6
O=C(NCC(c1ccco1)N1CCCC1)c1ccc(Cl)c(S(=O)(=O)N2CCc3ccccc32)c1 (stereo not given)	108	-1	·	9
CCCCNC(=O)Nc1ncn[nH]1	695	0	40*	14
Cc1c(C(=O)NC2CCN(Cc3ccccc3)C2)oc2c(Cl)cccc12 (stereo not given)	646	0	39*	27
COc1ccccc1C1=NOC(COc2ccc3c(C)cc(=O)oc3c2)C1 (stereo not given)	717	2	40*	18
O=C(NCCc1ccccc1)C(=O)Nc1ccc([N+](=O)[O-])cc1	387	0	30*	2
Cc1ccc(NC(=O)c2c(Cl)n(C)c3ccccc23)cc1	478	1	15	17
O=C1C=C(c2ccc(CO)cc2)C[C@@H](c2ccc3c(c2)OCO3)C1	297	0	·	3
COc1ccc(OC)c(NC(=O)CCN2CCCCC2)c1	76*	0	24	6
CC(C)(C)c1ccc(OCCNCc2ccccc2)cc1	87	1	27	50
CCC(CC(C)(C)O)C(=O)NNC(=S)Nc1ccccc1 (stereo not given)	0	0	33*	2
COc1ccc(C2CC(C)(c3ccc(OC)cc3)Nc3ccccc3N2)cc1 (stereo not given)	364	0	9	30
CCOc1ccc(C(=O)Nc2ccc(S(=O)(=O)N3C[C@@H]4C[C@@H](C3)c3cccc(=O)n3C4)cc2)cc1	350	0	·	13
O=[N+]([O-])c1cccnc1N1CCC(c2cc(-c3ccc(Cl)cc3)n[nH]2)CC1	281	1	40*	19
Cc1onc(-c2ccccc2Cl)c1C(=O)N1CCN(c2nc3ccccc3s2)CC1	151	-1	34*	6
COc1ccc(CSCCNC(=S)Nc2ccccc2)cc1Cl	101	0	-8	27
CCC(C)c1ccccc1NC(=O)CN1CCN(C/C=C/c2ccccc2)CC1 (stereo not given)	164	0	53*	16
Cc1csc(NC(=O)c2c(O)c3c(n(CC(C)C)c2=O)CCCC3)n1	313	-1	31*	-12
CCN1C(=O)CC(Sc2ccccc2C(=O)O)C1=O (stereo not given)	368	-1	2	20
COc1cc(OC)cc(-c2nnc(NC(=O)c3ccc4c(c3)OCCO4)o2)c1	506	-1	-1	3
Cc1ccccc1NC(=O)c1cnn(-c2ccccc2)c1C	247	1	28	44
SMILES	T cell HTS	A1 inh	NALP1 yeast inh	NALP3 yeast inh
Cc1cc(S(=O)(=O)Nc2ccc(C(=O)NCC(c3ccccc3)N(C)C)cc2)ccc1F (stereo not given)	237	0	29*	8
Cc1ccc(S(=O)(=O)N2CCC(C(=O)Nc3ncccc3O)CC2)cc1	462	0	·	2
COC(=O)c1ccccc1SC1CC(=O)N(c2ccccc2)C1=O (stereo not given)	143	1	78*	11
CCc1c(-c2ccccc2)nc2sc3c(c2c1N)CCCC3	497	0	6	10
COc1ccc(N(CC(=O)NC2CCS(=O)(=O)C2)S(=O)(=O)c2cc(C)ccc2C)cc1 (stereo not given)	291	1	·	-5
O=C(Nc1ccc2c(c1)OCCO2)c1cccc(C(=O)Nc2ccc3c(c2)OCCO3)c1	212	-3	10	0
Cc1cc(C)cc(Nc2nc3c(S(=O)(=O)c4ccccc4)nnn3c3ccccc23)c1	387	-1	13	·
COc1ccc(CCNC(=O)c2ccc(OCC(=O)N3CCOCC3)c(OC)c2)cc1OC	676	0	30*	6
COc1ccc(/C=C/C(=O)NC(=S)NCCc2ccc(OC)c(OC)c2)cc1	271	7.2*	5	12
Cc1cc(=O)[nH]c2c1c(C)nn2-c1ccccc1	381	-1	14	3
Cc1cc(Cl)c(OCCCn2ccnc2)c(Br)c1	771	0	50*	10
O=C(COC(=O)c1ccc2c(c1)C(=O)N(c1cccc3ncccc13)C2=O)c1ccc(Cl)cc1	207	0	35	4
